From ChEMBL document CHEMBL1148787, “Novel substituted (pyridin-3-yl)phenyloxazolidinones: antibacterial agents with reduced activity against monoamine oxidase A and increased solubility” (J Med Chem, 2007)
Converted amounts (≈) assume the structure as drawn.

Columns and labels:
[1] = AUC in Wistar rat at 10 mg/kg, iv; format: ADME, organism-based; set-up: dose 10 mg/kg, route intravenous; details: plasma
Method in brief: (§1)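 Groups of three Wistar Han rats; bolus injection via cannulated jugular vein at 2 or 10 mg/kg. Serial 200 µL whole-blood samples at time intervals; plasma levels by LC-MS/MS; parameters by noncompartmental analysis.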

[2] = Solubility by nephelometric analysis; format: physicochemical
Method in brief: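 Nephelometry after diluting compounds into the MAO-A assay mixture (100 mM potassium phosphate, pH 7.4).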

Staphylococcus aureus = assay: Antibacterial activity against methicillin-susceptible Staphylococcus aureus AP601055; format: functional
Method in brief: (§2)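 CLSI broth microdilution, 64 to 0.06 µg/mL, 2% DMSO final. Media: S. aureus, Mueller Hinton broth; H. influenzae, MHB plus 0.5% yeast extract, 15 µg/mL hematin, 1.5 µg/mL NAD; S. pneumoniae, MHB plus 0.65% lysed horse blood. 35 °C, aerobic (S. aureus) or 5% CO2.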

Streptococcus pneumoniae [3] = assay: Antibacterial activity against penicillin-susceptible Streptococcus pneumoniae AP671401; format: functional; method in brief: as §2
[4] = Volume of distribution in Wistar rat at 10 mg/kg, iv; format: ADME, organism-based; set-up: dose 10 mg/kg, route intravenous; details: in vivo, read-out: Vdss; method in brief: as §1
[5] = biological target: T1, Amine oxidase [flavin-containing] A (Homo sapiens, UniProt P21397); assay: Inhibition of human liver MAOA expressed in yeast
T1 sequence (P21397 whole entry): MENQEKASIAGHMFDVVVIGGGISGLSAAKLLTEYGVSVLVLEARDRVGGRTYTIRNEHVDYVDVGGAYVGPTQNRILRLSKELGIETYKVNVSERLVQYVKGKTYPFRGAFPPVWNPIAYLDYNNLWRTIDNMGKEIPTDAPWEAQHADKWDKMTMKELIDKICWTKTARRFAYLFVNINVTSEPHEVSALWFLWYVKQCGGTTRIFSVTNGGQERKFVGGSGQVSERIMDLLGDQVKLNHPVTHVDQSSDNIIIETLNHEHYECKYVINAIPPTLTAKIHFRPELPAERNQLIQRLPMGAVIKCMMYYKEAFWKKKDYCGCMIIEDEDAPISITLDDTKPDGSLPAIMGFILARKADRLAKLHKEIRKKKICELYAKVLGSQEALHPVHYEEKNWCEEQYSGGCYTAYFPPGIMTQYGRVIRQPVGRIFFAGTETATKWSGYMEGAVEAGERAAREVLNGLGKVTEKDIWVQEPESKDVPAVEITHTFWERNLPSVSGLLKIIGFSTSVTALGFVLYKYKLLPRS

Haemophilus influenzae = assay: Antibacterial activity against Haemophilus influenzae ATCC 51907; format: functional; method in brief: as §2
[6] = Clearance in Wistar rat at 10 mg/kg, iv; format: ADME, organism-based; set-up: dose 10 mg/kg, route intravenous; details: in vivo; method in brief: as §1
Streptococcus pneumoniae [7] = assay: Antibacterial activity against linezolid-resistant Streptococcus pneumoniae; format: functional
Method in brief: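 Broth microdilution per CLSI guidelines. Compounds were dissolved in 100% DMSO and diluted to 2% DMSO (v/v), 64 to 0.06 µg/mL, in 2.2% (w/v) Mueller Hinton broth with 0.65% (v/v) lysed horse blood. Plates were incubated at 35 °C in 5% CO2 and read at 620 nm.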

[8] = Oral bioavailability in Wistar rat at 10 mg/kg, po; format: ADME, organism-based; details: in vivo
Method in brief: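 Wistar Han rats, groups of three; 10 mg/kg given by oral gavage, compared against iv dosing. Serial whole-blood sampling, plasma drug by LC-MS/MS, noncompartmental pharmacokinetic analysis.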

[9] = Half life in Wistar rat at 10 mg/kg, iv; format: ADME, organism-based; set-up: dose 10 mg/kg, route intravenous; details: in vivo; method in brief: as §1
Homo sapiens = organism: Homo sapiens; assay: Protein binding in human plasma; details: read-out: PPB (converted)

Molecule `C[C@H](O)c1ccc(-c2ccc(N3C[C@H](Cn4ccnn4)OC3=O)cc2F)cn1` has an AUC [1] of 6700 ng·h/mL, a solubility kinetic [2] greater than 400 µM and an MIC (Staphylococcus aureus) of 0.5 µg/mL (≈ 1.3 µM). The MIC (Streptococcus pneumoniae [3]) was less than 0.06 µg/mL, the Vd [4] was 1.3 L/kg and the Ki [5] was 5.9 µM. The MIC (Haemophilus influenzae) was 2 µg/mL (≈ 5.22 µM), the clearance [6] was 25 mL/min/kg and the MIC (Streptococcus pneumoniae [7]) was 1 µg/mL (≈ 2.61 µM). For the same molecule, the bioavailability [8] was 100% and the half-life [9] was 60 min.
Molecule `CO[C@@H](C)c1ccc(-c2ccc(N3C[C@H](Cn4ccnn4)OC3=O)cc2F)cn1` has a solubility kinetic [2] greater than 400 µM, an MIC (Staphylococcus aureus) of 1 µg/mL (≈ 2.52 µM) and an MIC (Streptococcus pneumoniae [3]) of 0.25 µg/mL (≈ 0.629 µM). It also gave a Ki [5] of 2.5 µM, an MIC (Haemophilus influenzae) of 16 µg/mL (≈ 40.3 µM) and an MIC (Streptococcus pneumoniae [7]) of 4 µg/mL (≈ 10.1 µM).
Molecule `CC(C)(O)c1ccc(-c2ccc(N3C[C@H](Cn4ccnn4)OC3=O)cc2F)cn1` has a solubility kinetic [2] of 200 µM (≈ 79.5 µg/mL), an MIC (Staphylococcus aureus) of 1 µg/mL (≈ 2.52 µM) and an MIC (Streptococcus pneumoniae [3]) of 0.25 µg/mL (≈ 0.629 µM). For the same molecule, the Ki [5] was 6 µM, the MIC (Haemophilus influenzae) was 8 µg/mL (≈ 20.1 µM) and the MIC (Streptococcus pneumoniae [7]) was 2 µg/mL (≈ 5.03 µM).
For `O=C1O[C@@H](Cn2ccnn2)CN1c1ccc(-c2ccc(C(O)CO)nc2)c(F)c1` (stereo not given in full), the AUC [1] was 3900 ng·h/mL, the solubility kinetic [2] was greater than 400 µM and the fraction unbound (Homo sapiens) was 0.54. It also gave an MIC (Staphylococcus aureus) of 0.25 µg/mL (≈ 0.626 µM), an MIC (Streptococcus pneumoniae [3]) of less than 0.06 µg/mL and a Vd [4] of 1 L/kg. For the same molecule, the MIC (Haemophilus influenzae) was 1 µg/mL (≈ 2.5 µM), the clearance [6] was 43 mL/min/kg and the MIC (Streptococcus pneumoniae [7]) was 1 µg/mL (≈ 2.5 µM). It also gave a half-life [9] of 27 min.
`O=C1O[C@@H](Cn2ccnn2)CN1c1ccc(-c2ccc(C(O)C3CCNCC3)nc2)c(F)c1` (stereo not given in full) gave a solubility kinetic [2] greater than 400 µM, an MIC (Staphylococcus aureus) of 64 µg/mL (≈ 141 µM) and an MIC (Streptococcus pneumoniae [3]) of 4 µg/mL (≈ 8.84 µM). For the same molecule, the Ki [5] was 136 µM, the MIC (Haemophilus influenzae) was 64 µg/mL (≈ 141 µM) and the MIC (Streptococcus pneumoniae [7]) was 32 µg/mL (≈ 70.7 µM).
`CC(C)NCC(O)c1ccc(-c2ccc(N3C[C@H](Cn4ccnn4)OC3=O)cc2F)cn1` (stereo not given in full) showed a solubility kinetic [2] greater than 400 µM, an MIC (Staphylococcus aureus) of 4 µg/mL (≈ 9.08 µM) and an MIC (Streptococcus pneumoniae [3]) of 0.5 µg/mL (≈ 1.14 µM). It also gave a Ki [5] greater than 178 µM, an MIC (Haemophilus influenzae) of 4 µg/mL (≈ 9.08 µM) and an MIC (Streptococcus pneumoniae [7]) of 2 µg/mL (≈ 4.54 µM).
With `CN(C)CC(O)c1ccc(-c2ccc(N3C[C@H](Cn4ccnn4)OC3=O)cc2F)cn1` (stereo not given in full) the solubility kinetic [2] was greater than 400 µM, the MIC (Staphylococcus aureus) was 4 µg/mL (≈ 9.38 µM) and the MIC (Streptococcus pneumoniae [3]) was 0.25 µg/mL (≈ 0.586 µM). It also gave a Ki [5] greater than 178 µM, an MIC (Haemophilus influenzae) of 4 µg/mL (≈ 9.38 µM) and an MIC (Streptococcus pneumoniae [7]) of 2 µg/mL (≈ 4.69 µM).
For `CC(=O)c1ccc(-c2ccc(N3C[C@H](Cn4ccnn4)OC3=O)cc2F)cn1`, the solubility kinetic [2] was 50 µM (≈ 19.1 µg/mL), the MIC (Staphylococcus aureus) was 0.25 µg/mL (≈ 0.656 µM) and the MIC (Streptococcus pneumoniae [3]) was less than 0.06 µg/mL. It also gave a Ki [5] of 0.7 µM, an MIC (Haemophilus influenzae) of 2 µg/mL (≈ 5.24 µM) and an MIC (Streptococcus pneumoniae [7]) of 0.5 µg/mL (≈ 1.31 µM).
With `O=C(c1ccc(-c2ccc(N3C[C@H](Cn4ccnn4)OC3=O)cc2F)cn1)C1CNC1` the solubility kinetic [2] was 200 µM (≈ 84.5 µg/mL), the MIC (Staphylococcus aureus) was 8 µg/mL (≈ 18.9 µM) and the MIC (Streptococcus pneumoniae [3]) was 1 µg/mL (≈ 2.37 µM). The Ki [5] was 4.5 µM, the MIC (Haemophilus influenzae) was 16 µg/mL (≈ 37.9 µM) and the MIC (Streptococcus pneumoniae [7]) was 4 µg/mL (≈ 9.47 µM).
With `O=C(Cn1ccnc1)c1ccc(-c2ccc(N3C[C@H](Cn4ccnn4)OC3=O)cc2F)cn1` the solubility kinetic [2] was 12.5 µM (≈ 5.59 µg/mL), the MIC (Staphylococcus aureus) was 0.25 µg/mL (≈ 0.559 µM) and the Ki [5] was greater than 12 µM. For the same molecule, the MIC (Haemophilus influenzae) was 2 µg/mL (≈ 4.47 µM) and the MIC (Streptococcus pneumoniae [7]) was 0.5 µg/mL (≈ 1.12 µM).
`COCc1ccc(-c2ccc(N3C[C@H](Cn4ccnn4)OC3=O)cc2F)cn1` gave a solubility kinetic [2] of 100 µM (≈ 38.3 µg/mL), an MIC (Staphylococcus aureus) of 0.5 µg/mL (≈ 1.3 µM) and an MIC (Streptococcus pneumoniae [3]) of 0.13 µg/mL (≈ 0.339 µM). It also gave a Ki [5] of 1.7 µM, an MIC (Haemophilus influenzae) of 4 µg/mL (≈ 10.4 µM) and an MIC (Streptococcus pneumoniae [7]) of 1 µg/mL (≈ 2.61 µM).
`CO[C@H](C)c1ccc(-c2ccc(N3C[C@H](Cn4ccnn4)OC3=O)cc2F)cn1` gave a solubility kinetic [2] greater than 400 µM, an MIC (Staphylococcus aureus) of 1 µg/mL (≈ 2.52 µM) and an MIC (Streptococcus pneumoniae [3]) of 0.25 µg/mL (≈ 0.629 µM). It also gave a Ki [5] of 3 µM, an MIC (Haemophilus influenzae) of 8 µg/mL (≈ 20.1 µM) and an MIC (Streptococcus pneumoniae [7]) of 2 µg/mL (≈ 5.03 µM).
